# Shown are actives, neighbours in structure and some others; about 6.4% of the full set was active somewhere.
# Ecoli tolC: growth inhibitors of E. coli BW25113 tolC mutant; OD615; growth inhibition, % at 10 µM (by protocol); actives 2.2% (n = 65,000); AID 573;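 active = growth inhibition at or above a cutoff equal to the mean over every tested compound plus 3 SD, cut at about 60% in these data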;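 note: growth measured after 20 h incubation at 37 °C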
#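 Doses: one dose of 10 µM final / Material: E. coli BW25113 ΔtolC::kan, tolC deletion mutant strain / Buffer or medium: LB with kanamycin 50 µg/mL / Evaluation: percent growth inhibition / Detection: optical density read at 615 nm / Incubation: 37 °C, 20 h exposure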
# HUVEC inhibit: inhibitors of human endothelial cell proliferation; HUVEC proliferation, CellTiter-Glo luminescence, 72 h; hits give low values; viability, % at 10 µM (by protocol); actives 1.1% (n = 86,000);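 active = viability at or below 30%; inactive = viability above 30%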;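 note: 100% = median luminescence of DMSO-only cell control wells on each plate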
# Ecoli WT expand: blocks growth of wild type E. coli BW25113; growth inhibition, % at 100 µM; actives 0.15% (n = 98,000); OD600 absorbance; AID 710;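 active = growth inhibition above about 50% at one test dose, limit read from the data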;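 note: growth measured after 20 h incubation at 37 °C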
# Lung fibro prol: blocks proliferation of human lung fibroblasts; AID 719; LL 47 human lung fibroblast viability, ATP luminescence; hits give low values; actives 1.1% (n = 85,000); viability, % at 10 µM;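 active = viability at or below 50% in the single dose screen; inactive = viability above 50%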;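 note: compound exposure lasted 72 h before the ATP readout; 100% = median luminescence of untreated cell-only wells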
#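 Times – overnight cell rest, 72 h compound treatment at 37 °C · Test system – human lung fibroblast line LL 47, low passage · Amount – 1,150 cells in each well · Controls – cell-only wells, no compound · Doses – 0.1% DMSO in all compound wells · Measured by – CellTiter-Glo luminescence · Buffer or medium – IMEM plus 15% FBS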
# H69AR inhibit: blocks growth of human H69AR lung tumor cells; AID 598; actives 6% (n = 85,000); viability, % at 10 µM; H69AR lung tumor viability, ATP luminescence, 72 h; hits give low values;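 active = viability at or below 40%; inactive = viability above 40%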;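 note: multidrug resistant small cell line overexpressing MRP-1 efflux transporter; 100% = mean luminescence of untreated control wells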
# Jurkat tox 60K: reduces viability or proliferation of Jurkat cells | AID 463 | actives 1.2% (n = 56,000) | inhibition, % at 4 µM | Jurkat E6.1 viability, ATP luminescence, 48 h;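 active = inhibition above the mean inhibition of all tested compounds plus 3 SD, cut at about 28% in these data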
# Starred values were filed as active, the others as inactive; / = no result given; ! = repeats disagree.
SMILES,Ecoli tolC,HUVEC inhibit,Ecoli WT expand,Lung fibro prol,H69AR inhibit,Jurkat tox 60K
NC12CN3CN(CN(C3)C1)C2 (tested in a mixture with another compound),-19.3,96.2,-6.0,101.0,103.8,-2.3
COC(=O)C[C@]1(C(=O)OC)CN(C#N)N(c2ccc(Cl)cc2)C12c1ccccc1-c1ccccc12,/,2.4*,/,5.2*,0.6*,/
CN(C)C1(c2nnnn2-c2ccc(Cl)cc2)CCCCC1,8.7,108.9,-12.0,91.5,85.3,-3.8
Fc1ccc(CCNCc2ccc(Cl)c(Cl)c2)cc1,/,/,67.0*,/,/,/
O=C(C(Cc1ccccc1)NS(=O)(=O)c1ccc(F)cc1)N1CCC2(CC1)OCCO2 (configuration not stated),12.2,87.1,-5.0,98.4,61.6,/
O=C1CSC2(CN3CCC2CC3)N1 (configuration not stated),/,92.5,-5.0,97.9,105.4,/
N=C(N)c1c(O)n(C2CCCCC2)c(=O)n(C2CCCCC2)c1=O,98.7*,2.5*,-4.0,31.0*,1.1*,-6.2
CC/C(=C\C=C\[C@@H]1C=C[C@@H]2CCC[C@H]2[C@@H]1C(=O)c1ccc[nH]1)[C@@H]1O[C@@H]([C@@H](C)C(=O)O)CC[C@@H]1C,/,12.4*,/,38.0*,15.0*,/
CCOC(=O)C(NC(C)=O)C(OC(C)=O)c1cccc(N(CCCl)CCCl)c1 (configuration not stated),/,98.6,/,78.4,70.6,/
CN(C)c1ccc(N=Cc2c(O)n(CCC3=CCCCC3)c(=O)[nH]c2=O)cc1,-10.1,64.5,-11.0,99.4,10.1*,-4.3
OC(c1ccc(F)cc1)C(c1ccccc1)N1CCOCC1 (configuration not stated),3.2,102.9,5.0,101.9,102.9,/
Cc1ccnc(-n2c(C)nc3ccccc3c2=O)c1,5.5,102.4,-21.0,101.4,87.0,-0.2
CCCS(=O)(=O)N1CCC(C(=O)N2CCC3(CC2)OCCO3)CC1,-25.2,100.4,-3.0,42.2*,84.2,-11.6
O=C(c1cccn2c(=O)c3cc(Cl)ccc3nc12)N1CCC2(CC1)OCCO2,/,101.1,0.0,95.2,108.3,/
Cc1ccc(CN2C(=O)NC(=O)C3(Cc4c(nc5ccccn5c4=O)N4CCCCCC43)C2=O)cc1 (configuration not stated),74.0*,87.9,-8.0,100.0,39.3*,4.9
CC1(C)CC(n2[nH]c(=O)c3c2NC(=O)CSC3c2ccccc2)CCO1 (configuration not stated),2.4,94.7,-11.0,95.7,86.5,/
O=C(Nc1ccccc1OC(=O)N1CCCCC1)N1CCCCC1,-10.8,102.7,-1.0,98.7,86.1,-1.5
COc1cc2ccccc2cc1C(=O)Nc1ccc(Cc2ccncc2)cc1,/,/,-29.0,/,/,/
COc1ccc(-n2c(C)nc3cc(C(=O)N4CCC5(CC4)OCCO5)ccc32)cc1,-6.8,79.8,0.0,91.6,28.6*,6.7
O=C(COc1ccc(Cl)cc1)N1CCN(C/C=C/c2ccccc2)CC1,/,83.6,3.0,79.9,27.3*,/
CCCCCCn1c(=O)c(C(=O)Nc2c(C)n(C)n(-c3ccccc3)c2=O)c(O)c2ccccc21,2.1,50.5,/,62.1,11.9*,-2.0
COc1ccccc1-n1c(O)c(C=NCCN2CCNCC2)c(=O)[nH]c1=O,/,97.1,-4.0,96.5,103.0,/
CC(C)Sc1nnc([C@@H](N)Cc2ccccc2)o1,/,98.9,16.0,103.2,96.8,/
Cc1cc2c(C(C)C)c(O)c(O)c(C=O)c2c(O)c1-c1c(C)cc2c(C(C)C)c(O)c(O)c(C=O)c2c1O,/,3.0*,/,28.5*!,0.6*,/
Cn1ncnc2c(=O)n(C)c(=O)nc1-2,24.7,/,/,/,/,88.2*
SMILES,Ecoli tolC,HUVEC inhibit,Ecoli WT expand,Lung fibro prol,H69AR inhibit,Jurkat tox 60K
Nc1c(C(=O)NCCc2ccccc2)c2nc3ccccc3nc2n1CCN1CCOCC1,89.8*,55.1,-23.0,91.7,1.6*,6.2
O=C(NC1(C(F)(F)F)Oc2ccc(Cl)cc2O1)N1CCC2(CC1)OCCO2 (configuration not stated),-4.3,52.8,8.0,74.1,31.6*,/
O=C(Cc1cccs1)N1CCC2(CC1)OCCO2,-7.2,94.2,2.0,101.0,101.3,4.3
O/N=C1/C(=C\c2ccccc2)N2CCC1CC2,11.9,104.1,8.0,103.2,67.2,-5.3
O=C(c1ccccc1F)c1cn(CC(=O)N2CCOCC2)c2ccccc12,/,89.0,-11.0,99.0,76.4,/
Cc1ccc(-n2c(O)c(C=Nc3ccccc3N)c(=O)[nH]c2=O)cc1C,-31.9,98.6,-6.0,109.6,13.1*,85.8*
O=c1[nH]c(=O)n(CCC2=CCCCC2)c(O)c1C=NC1CCN(Cc2ccccc2)CC1,24.0,96.2,-3.0,95.5,32.4*,22.2
COC(=O)[C@@H]1[C@@H](C(=O)OC)C2(c3ccccc3-c3ccccc32)N(c2ccc(Cl)cc2)N1C#N,/,2.7*,/,3.3*,0.7*,/
CCN(CC)C1=NC(=[N+](CC)CC)c2ccccc21,/,62.2,7.0,98.7,90.1,/
O=[N+]([O-])c1ccccc1CNCCc1ccc(F)cc1,/,/,10.0,/,/,/
CCCCn1c(O)c(C(CC)=NCCc2ccccc2)c(=O)[nH]c1=O,99.2*,90.4,-8.0,89.1,70.9,-1.1
Cn1nc(-c2ccc(OCC(=O)N3CCN(Cc4ccccc4)CC3)cc2)c2ccccc2c1=O,27.0,97.2,1.0,97.0,83.4,58.4*
CCCCn1c(N)c(C(=O)NCCN2CCOCC2)c2nc3ccccc3nc21,11.6,65.1,10.0,93.2,56.8,-1.3
Cc1cc(NCCN)nc2ccccc12,/,/,15.0,/,/,/
COc1ccccc1N1C(=O)NC(=O)C2(Cc3cc(C)ccc3N(C)C2)C1=O (configuration not stated),-1.7,85.4,1.0,88.9,93.2,2.3
CCC(=O)Nc1cc(C(=O)N2CCC3(CC2)OCCO3)ccc1S(=O)(=O)c1ccc(C)cc1,2.3,97.8,-2.0,91.5,101.3,-5.3
Cc1cccc(N2CCc3c2nc2ccccc2c3N)c1,8.3,88.3,25.0,95.2,34.5*!,-0.7
O=C1NC(=O)C(CCc2ccncc2)(Cc2ccc3c(c2)OCO3)C(=O)N1CCc1ccccc1 (configuration not stated),/,81.9,-6.0,96.6,41.7,/
c1ccc2cc3cc4ccccc4cc3cc2c1,/,89.6,/,85.2,100.9,/
O=C(CSC1c2ccccc2-c2ccccc21)N/N=C/c1ccccc1O,/,27.0*,-3.0,40.7*,17.6*,/
CC(=O)N1CC(=O)Nc2ccc(Cl)cc2C1c1ccc(F)cc1 (configuration not stated),-3.4,/,/,/,/,-8.9
Cc1cc(C)n2nc(SC(C)C(=O)N3CCC4(CC3)OCCO4)nc2n1 (configuration not stated),3.2,111.6,2.0,/,93.4,-2.9
O=C(NC1(C(F)(F)F)Oc2ccccc2O1)N1CCC2(CC1)OCCO2,-1.6,81.1,/,101.1,16.7*,/
